This is an account of results in ChEMBL document CHEMBL5154906, “Design of a Potent, Selective, and Brain-Penetrant Inhibitor of Wnt-Deactivating Enzyme Notum by Optimization of a Crystallographic Fragment Hit” (J Med Chem, 2022).

Series [1] concerns the target T1, Palmitoleoyl-protein carboxylesterase NOTUM (Homo sapiens, UniProt Q6P988, C330S). Nature of the series: Inhibition of human Notum (S81 to T451 residues) Cys330Ser mutant expressed in HEK293S cells using OPTS as substrate incubated for 40 mins by fluorescence based assay.
In series [2] the target is T1, Palmitoleoyl-protein carboxylesterase NOTUM. The series is described as follows: Inhibition of human Notum (S81 to T451 residues) Cys330Ser mutant expressed in HEK293S cells at 10 uM using OPTS as substrate incubated for 40 mins by fluorescence based assay relative to control. It counts as cell-based. In a few lines:
(§1)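 Recombinant human Notum (81–451, Cys330Ser) was the enzyme and OPTS the carboxylesterase substrate. Values are percent inhibition at a single concentration, 10 μM or 100 μM.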

For series [3] the target is unchanged. The series is described as follows: Inhibition of human Notum (S81 to T451 residues) Cys330Ser mutant expressed in HEK293S cells at 100 uM using OPTS as substrate incubated for 40 mins by fluorescence based assay relative to control. It is filed as cell-based. The method in brief:
as §1

A short description of series [4]: Metabolic stability in human liver microsomes assessed as intrinsic clearance. It is filed as ADME, Microsome. The conditions noted are these: read-out: CLH. A general note: Liver microsomes are a subcellular fraction often used to study metabolism.
The nature of series [5]: Toxicity in wild type mouse at 30 mg/kg, po administered twice daily for 7 days. As to conditions: in vivo, 168 h; call rule not given here.
Series [6] in a line: Metabolic stability in rat liver microsomes assessed as intrinsic clearance. It is filed as ADME, Microsome. The conditions noted are these: read-out: CLH.
Series [7] concerns the target Casein kinase I isoform alpha (Homo sapiens) (UniProt P48729). Nature of the series: Inhibition of CK1 (unknown origin) at 10 uM relative to control.
A short description of series [8]: Drug uptake in mouse assessed as plasma concentration at 30 mg/kg, po administered twice daily for 7 days. It counts as ADME, organism-based. As to conditions: in vivo, 168 h, time 7 day. In a few lines:
(§2)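 Mice received 30 mg/kg orally twice daily, at T = 0 and 9 h, in formulation A (DMSO 2% v/v + 10% v/v Solutol in 1× PBS, 98% v/v). Plasma and brain drug concentrations were followed over time.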

A short description of series [9]: Drug uptake in mouse assessed as brain concentration at 30 mg/kg, po administered twice daily for 7 days. It is filed as ADME, organism-based. The conditions noted are these: in vivo, 168 h, time 7 day. In a few lines:
as §2

Series [10] has as its target Glycogen synthase kinase-3 (Homo sapiens) (UniProt P49840+P49841). The series is described as follows: Inhibition of GSK3 (unknown origin) at 10 uM relative to control. It counts as protein assay.
The nature of series [11]: Toxicity in aged APP/PS1 mouse at 30 mg/kg, po administered twice daily for 7 days. The conditions noted are these: in vivo, 168 h.
Series [12] is described as follows: Metabolic stability in dog liver microsomes assessed as intrinsic clearance. It counts as ADME, Canis lupus familiaris, Microsome. The conditions noted are these: read-out: CLH.
The nature of series [13]: Metabolic stability in mouse hepatocyte assessed as intrinsic clearance measured per 10^6 cells. As to conditions: hepatocytes, read-out: CLH. It is filed as ADME, cell-based.
Another series is described as follows: in vivo. The conditions noted are these: Sprague-Dawley, rat, brain, po, 10 mg/kg.
Series [14] is described as follows: Metabolic stability in mouse liver microsomes assessed as intrinsic clearance. It is filed as ADME, Microsome. As to conditions: read-out: CLH.
Series [15] in a line: Efflux ratio of apparent permeability from basolateral to apical side over apical to basolateral side in MDCK-MDR1 cells. The conditions noted are these: dog.

T1 sequence (Q6P988 20-496 C330S limits assumed): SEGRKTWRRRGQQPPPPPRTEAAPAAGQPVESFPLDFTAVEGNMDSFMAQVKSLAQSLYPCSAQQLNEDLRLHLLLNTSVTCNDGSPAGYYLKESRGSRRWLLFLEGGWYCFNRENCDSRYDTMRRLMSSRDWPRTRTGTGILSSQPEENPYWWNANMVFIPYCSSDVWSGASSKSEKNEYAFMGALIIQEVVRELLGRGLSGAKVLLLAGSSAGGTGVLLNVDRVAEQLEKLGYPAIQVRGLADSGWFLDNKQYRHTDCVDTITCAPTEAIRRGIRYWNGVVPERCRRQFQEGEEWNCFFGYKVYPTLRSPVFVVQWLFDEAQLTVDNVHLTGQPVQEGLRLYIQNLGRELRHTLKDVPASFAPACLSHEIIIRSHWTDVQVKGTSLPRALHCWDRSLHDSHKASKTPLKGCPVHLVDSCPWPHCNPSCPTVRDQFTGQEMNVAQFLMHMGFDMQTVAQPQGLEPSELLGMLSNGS
Glycogen synthase kinase-3 (Homo sapiens), sequence (P49840 whole entry, looked up): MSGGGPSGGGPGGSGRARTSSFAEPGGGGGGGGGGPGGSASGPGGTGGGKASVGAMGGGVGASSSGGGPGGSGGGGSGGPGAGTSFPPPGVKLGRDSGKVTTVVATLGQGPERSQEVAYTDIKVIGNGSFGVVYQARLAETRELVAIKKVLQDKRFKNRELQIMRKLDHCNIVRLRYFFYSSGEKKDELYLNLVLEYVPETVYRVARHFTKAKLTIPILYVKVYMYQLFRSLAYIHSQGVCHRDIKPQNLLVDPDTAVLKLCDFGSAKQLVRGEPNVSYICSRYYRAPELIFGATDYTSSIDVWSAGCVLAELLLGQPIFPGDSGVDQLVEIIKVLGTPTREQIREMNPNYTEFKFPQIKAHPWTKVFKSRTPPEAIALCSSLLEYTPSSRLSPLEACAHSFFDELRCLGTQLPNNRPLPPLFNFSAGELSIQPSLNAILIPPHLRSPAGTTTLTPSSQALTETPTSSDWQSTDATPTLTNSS
Glycogen synthase kinase-3 (Homo sapiens), sequence (P49841 whole entry, looked up): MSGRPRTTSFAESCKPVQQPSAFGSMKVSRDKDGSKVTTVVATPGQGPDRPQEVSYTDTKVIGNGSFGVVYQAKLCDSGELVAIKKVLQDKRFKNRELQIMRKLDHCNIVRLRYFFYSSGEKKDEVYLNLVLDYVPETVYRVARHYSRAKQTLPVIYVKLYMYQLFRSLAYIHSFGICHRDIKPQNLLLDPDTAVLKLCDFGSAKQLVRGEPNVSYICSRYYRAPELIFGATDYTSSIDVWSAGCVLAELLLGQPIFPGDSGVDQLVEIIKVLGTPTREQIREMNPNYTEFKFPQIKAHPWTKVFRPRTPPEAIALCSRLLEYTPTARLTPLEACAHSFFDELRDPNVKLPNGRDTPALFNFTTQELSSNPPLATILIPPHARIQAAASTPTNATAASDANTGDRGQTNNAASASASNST
Casein kinase I isoform alpha (Homo sapiens), sequence (P48729 2-337 limits assumed): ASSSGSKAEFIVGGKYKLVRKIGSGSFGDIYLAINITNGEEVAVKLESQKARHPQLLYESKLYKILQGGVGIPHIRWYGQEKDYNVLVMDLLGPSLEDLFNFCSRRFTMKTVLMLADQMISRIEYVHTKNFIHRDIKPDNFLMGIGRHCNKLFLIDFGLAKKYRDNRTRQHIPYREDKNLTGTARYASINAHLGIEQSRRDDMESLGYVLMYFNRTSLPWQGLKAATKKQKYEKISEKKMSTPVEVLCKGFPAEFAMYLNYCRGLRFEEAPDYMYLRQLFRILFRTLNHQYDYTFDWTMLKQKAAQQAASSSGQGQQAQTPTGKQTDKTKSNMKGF

Turning to `OCc1cn(-c2ccccc2Cl)nn1`, the IC50 (in general, the concentration that gives 50% inhibition) in [1] worked out at 32 µM.

`OCc1cn(-c2ccc(C(F)(F)F)cc2)nn1` came in with an IC50 in series [1] of 8.8 µM.

With `Cc1cccc(-n2cc(CO)nn2)c1`, the inhibition (in general, the drop in the measured response relative to a control, in per cent) at 10 µM in [2] stood at 40%.

Compound `OCc1cn(-c2ccc(F)cc2)nn1` yielded an inhibition at 100 µM in [3] of 40%.

As for `OCc1cn(-c2cc(Cl)cc(Cl)c2)nn1`, in [1], the IC50 was 2.4 µM.

In [1], `OCc1cn(-c2ccc(Cl)c(Cl)c2)nn1` registered a 50% inhibitory concentration (IC50) of 0.5 µM. Further, in series [4], the microsomal CLint amounted to 12 µL/min/mg.

With `FC(F)(F)c1c(Cl)ccc(-n2ccnn2)c1Cl`, the Activity result in series [5] and in [11] was “Non-Toxic” in each case. Also, the microsomal CLint is under 9.6 µL/min/mg in [6], 10.8 µL/min/mg in [12], 1.5 µL/min/mg in series [4] and 3.2 µL/min/mg in series [14]. The inhibition in series [7] and in series [10] was under 50% in each case. Moreover, the Cp result in [8] was “Active”. Also, the Ct entry in series [9] is listed as “Active”. In addition, the hepatocyte CLint in [13] came to 19.4 µL/min/1e6 cells. The AUC(0-inf) – broadly, total exposure, with the tail of the curve extrapolated – in the series “in vivo” was 46100 ng·h/mL.

The compound `OCc1cn(-c2ccccc2F)nn1` displayed an IC50 in [1] of 64 µM.

`Cc1ccc(-n2cc(CO)nn2)cc1C` gave a half-inhibitory concentration (IC50) in series [1] of 0.73 µM.

Regarding `FC(F)(F)c1c(Cl)cnc(-n2ccnn2)c1Cl`, in [15], the Ratio came to 2.5.

`OCc1cn(-c2ccc(C(F)(F)F)c(Cl)c2)nn1` gave an IC50 in [1] of 1 µM.

Compound `OCc1cn(-c2cccc(C(F)(F)F)c2)nn1` had an IC50 in series [1] of 2.3 µM.

Regarding `OCc1cn(-c2ccc(Cl)cc2Cl)nn1`, the midpoint of inhibition in series [1], the IC50, lay at 5.6 µM.

`OCc1cn(-c2cccc(Cl)c2)nn1` gave an IC50 in series [1] of 6.3 µM.

`OCc1cn(-c2cccc(Cl)c2Cl)nn1` had a concentration for half-maximal inhibition (IC50) in series [1] of 5.1 µM.

Consider `OCc1cn(-c2cc(Cl)ccc2Cl)nn1`, for which, in series [1], half-maximal inhibition (IC50) required 23 µM.

`OCc1cn(-c2ccc3c(c2)OCCO3)nn1` returned an IC50 in series [1] of 32 µM.

Regarding `[2H]c1nnn(-c2ccc(Cl)c(C(F)(F)F)c2Cl)c1[2H]`, the microsomal CLint in series [14] is 5.4 µL/min/mg.

For `OCc1cn(-c2ccc(Cl)c(C(F)(F)F)c2Cl)nn1`, the microsomal CLint turned out to be 1.7 µL/min/mg in series [4] and 6.7 µL/min/mg in series [14]. The hepatocyte CLint in [13] worked out at 48 µL/min/1e6 cells.

`OCc1cn(-c2ccc(Cl)c(C(F)(F)F)c2)nn1` returned a concentration for half-maximal inhibition (IC50) in series [1] of 0.065 µM.

In [1], `OCc1cn(-c2ccc3c(c2)OCO3)nn1` showed an IC50 of 28 µM.
